# This is a sample that favours compounds with a hit; in the whole collection about 2.9% have one here.
# OX1R antag-1 = blocks the human orexin 1 receptor; O43613; OX1R-expressing cells, FRET antagonist read-out; inhibition, % at 6.6 µM; 330,000 tested, 1.8% active; in the data active = inhibition mostly above about 38%, no sharp cut-off; inactive = mostly below about 40%
# Target sequence (O43613 whole entry, looked up): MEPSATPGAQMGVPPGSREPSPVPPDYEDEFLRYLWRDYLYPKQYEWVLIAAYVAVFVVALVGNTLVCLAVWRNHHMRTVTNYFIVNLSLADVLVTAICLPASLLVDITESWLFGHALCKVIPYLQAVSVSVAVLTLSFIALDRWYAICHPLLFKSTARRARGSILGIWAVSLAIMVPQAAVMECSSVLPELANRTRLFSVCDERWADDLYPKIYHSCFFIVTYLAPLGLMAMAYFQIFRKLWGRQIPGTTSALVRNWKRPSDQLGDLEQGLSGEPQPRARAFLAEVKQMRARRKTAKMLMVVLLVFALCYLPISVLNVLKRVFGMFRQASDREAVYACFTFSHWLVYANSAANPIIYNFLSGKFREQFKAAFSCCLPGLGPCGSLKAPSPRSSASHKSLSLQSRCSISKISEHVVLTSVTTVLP
# M1 PAM parental = counter-screen for M1 PAMs: effect in parental CHO-K1 cells. activation, % at 3 µM. ATP EC20, Fluo-8 calcium fluorescence; 0% at ATP EC20, 100% at ATP max. 360,000 tested, 0.02% active. AID 602247;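 active = activation above the run cutoff, the mean activation of all test compounds plus 3 SD, cut at about 40% in these data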;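 note: peak over basal fluorescence ratio in a 140 s read after ATP addition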
# CHO parental Ca = counter-screen for OX1R antagonists: effect in parental CHO cells. parental CHO-K1, ATP-induced calcium, Fluo-8 fluorescence. inhibition, % at 5.6 µM. 330,000 tested, 0.63% active. AID 463079;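 active = inhibition above that plate's mean sample inhibition plus 3 SD, cut at about 26% in these data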
#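 Test system: parental CHO cells; detection: calcium-sensitive Fluo-8 fluorescence; evaluation: percent inhibition of calcium signal; also added: ATP as calcium-mobilizing challenge; repeats: one well per compound; control set: ATP-challenged DMSO wells low, unchallenged DMSO wells high; compound: single nominal dose of 5.6 µM per compound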
# OX1R antag-2 = antagonists of human orexin 1 receptor; CHO/OX1R cells, Fluo-8 calcium fluorescence, orexin A; inhibition, % at 5 µM; O43613; 330,000 tested, 0.43% active; AID 434989;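 active = inhibition above its plate's threshold, mean inhibition of all tested compounds on the plate plus 3 SD, cut at about 37% in these data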
# CHO-K1 Ca antag = nonselective inhibitor or artifact in parental CHO-K1 cells | 360,000 tested, 0.6% active | ATP-induced calcium, Fluo-8 fluorescence | inhibition, % at 3 µM;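 active = inhibition above a per-plate cutoff, the plate's mean sample inhibition plus 3 SD, cut at about 24% in these data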
# CHO-K1 Ca ag = counter-screen for M1 agonists: effect in parental CHO-K1 cells; 360,000 tested, 0.48% active; Fluo-8 calcium fluorescence; scaled to maximal ATP response, vehicle zero; activation, % at 3 µM; AID 602248; in the data active = activation above about 15%;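 note: untransfected CHO-K1 host cells lacking M1 receptor as counterscreen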
# Numbers stand for hits; i = inactive; nt = no result shown.
SMILES,OX1R antag-1,M1 PAM parental,CHO parental Ca,OX1R antag-2,CHO-K1 Ca antag,CHO-K1 Ca ag
COC(=O)c1sccc1NC(=S)N1CCN(c2cccc(C)c2C)CC1,i,i,i,i,24.2,i
CCOc1cc(CNCc2ccccc2)ccc1OCc1ccc(Cl)cc1,i,i,92.1,69.0,28.8,20.2
COc1ccc(NC(=O)c2ccc([N+](=O)[O-])o2)cc1,48.7,i,i,i,i,i
CCC(=O)N1CCCc2cc(S(=O)(=O)N3CCN(c4ncccn4)CC3)ccc21,i,i,i,i,24,i
CC(=O)c1cccc(NS(=O)(=O)c2ccc(C(=O)Nc3ccccc3)cc2)c1,74,i,71,70,i,i
NC(=O)CN1CCOCCOCCN(CC(N)=O)CCOCCOCC1,i,i,i,i,49,i
COc1cc(/C=C2\Oc3cc(O)ccc3C2=O)ccc1O,60.5,i,i,i,i,i
COc1cc(C=C2C(=O)C=CC2=O)ccc1O,nt,42.9,nt,nt,i,i
CC(=O)Nc1ccc(NC(=O)CSc2ccc(-c3cccs3)nn2)cc1,i,i,i,i,i,i
CCOc1ccc(N=Nc2c(=O)[nH]n3c(=O)cc(C)[nH]c23)cc1,59,i,i,i,i,i
O=C1c2cccc3c(N4CCCCC4)ccc(c23)C(=O)N1c1ccc(O)cc1,i,i,i,i,i,i
CCc1ccc(-c2nc(CSCC(=O)N3CCN(c4ccccn4)CC3)c(C)o2)cc1,i,i,i,i,29,i
O=C(COC(=O)c1ccc(Cl)c(S(=O)(=O)N2CCCC2)c1)NCc1ccccc1,i,i,i,i,i,i
COc1ccc2cc(C(=O)/C=C/c3cc(OC)c(OC)c(OC)c3)ccc2c1,70,i,i,i,i,i
CC(Oc1ccc(Cl)cc1Cl)c1nc(-c2ccc(NC(=O)c3ccncc3)cc2)no1 (stereo unspecified),i,i,43,i,i,i
CC(=O)c1ccc(NC(=O)Cn2cnc(S(=O)(=O)N3CCCC3)c2)cc1,i,i,i,i,i,i
CCn1c(SCC(=O)Nc2nc(-c3ccc(C)cc3)cs2)nnc1-c1ccccc1,i,i,i,i,i,i
COc1ccc(NC(=O)CCC(=O)N/N=C/c2cccnc2)cc1,i,i,i,i,i,i
CCOC(=O)c1cccc(NC(=O)CCNS(=O)(=O)c2cc(Br)cnc2N)c1,63,i,i,i,i,i
Cc1cc(C)n(CCC(=O)N2CCN(S(=O)(=O)c3ccccc3)CC2)n1,i,i,i,i,i,i
O=C(NN=Cc1ccc(O)cc1)C(=O)NN=Cc1ccc(O)cc1,nt,i,nt,nt,i,i
O=C(c1cc2cc([N+](=O)[O-])ccc2s1)N1CCCCC1,i,i,i,i,i,i
O=C1NC[C@H](CCCCN2C[C@H](Cc3ccc(O)cc3)N(CCc3ccc(O)cc3)C(=O)C2=O)N(CCc2ccc(O)cc2)C1=O,nt,i,nt,nt,i,i
CCN(CC)c1ccc2cc(C=O)c(=O)oc2c1,116,i,50,i,i,26
